Data taken from ChEMBL document CHEMBL1134368, “Alpha(2) adrenoceptor agonists as potential analgesic agents. 3. Imidazolylmethylthiophenes” (J Med Chem, 2001).
pKi: −log10 of the molar value. The source made the active and inactive calls. No cut-off for these calls is given here.

Tests used:
Mus musculus [1] = assay: In vivo antinociceptive activity was determined by mouse abdominal irritant test (MAIT) in male pathogen free albino CD-1 mice; assay type: functional, Abdomen; design: concentration or dose not given beside the values
Method in brief: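 Mice were dosed orally by gavage at several doses, with vehicle controls. Acetylcholine bromide was given at 5.5 mg/kg ip at set intervals later, and writhing was observed. Percent antinociception was calculated per dose from responders per group. ED50 and 95% confidence limits came from Litchfield-Wilcoxon probit analysis with a chi-square linearity test.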

Mus musculus [2] = assay: In vivo antinociceptive activity was determined by Mouse abdominal irritant test (MAIT)in male pathogen free albino CD-1 mice at 30 mg/kg; assay type: functional; details: Abdomen
Method in brief: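 Compound or vehicle was given to mice by oral gavage at 30 mg/kg. After set intervals, acetylcholine bromide was injected at 5.5 mg/kg ip. Percent inhibition was the percentage of responders per group.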

Rattus norvegicus [3] = species: Rattus norvegicus; assay: QT interval was determined during cardiovascular test in normotensive male albino Long-Evans rat; delta QT; assay type: functional, Heart
Rattus norvegicus [4] = species: Rattus norvegicus; assay: QT interval was determined during cardiovascular test in normotensive male albino Long-Evans rat;delta QT; assay type: functional, Heart
Rattus norvegicus [5] = assay: In vivo antinociceptive activity was determined using in rat abdominal irritant test (RAIT) assay; assay type: functional; details: Abdomen
Rattus norvegicus [6] = species: Rattus norvegicus; assay: QT interval was determined during cardiovascular test in normotensive male albino Long-Evans rat; assay type: functional, Heart; design: concentration or dose not given beside the values
[7] = target: T1, Alpha-2C adrenergic receptor (Rattus norvegicus, UniProt P22086); assay: In vitro binding affinity against alpha-2C adrenergic receptor of male Wistar rat
T1 sequence (P22086 whole entry): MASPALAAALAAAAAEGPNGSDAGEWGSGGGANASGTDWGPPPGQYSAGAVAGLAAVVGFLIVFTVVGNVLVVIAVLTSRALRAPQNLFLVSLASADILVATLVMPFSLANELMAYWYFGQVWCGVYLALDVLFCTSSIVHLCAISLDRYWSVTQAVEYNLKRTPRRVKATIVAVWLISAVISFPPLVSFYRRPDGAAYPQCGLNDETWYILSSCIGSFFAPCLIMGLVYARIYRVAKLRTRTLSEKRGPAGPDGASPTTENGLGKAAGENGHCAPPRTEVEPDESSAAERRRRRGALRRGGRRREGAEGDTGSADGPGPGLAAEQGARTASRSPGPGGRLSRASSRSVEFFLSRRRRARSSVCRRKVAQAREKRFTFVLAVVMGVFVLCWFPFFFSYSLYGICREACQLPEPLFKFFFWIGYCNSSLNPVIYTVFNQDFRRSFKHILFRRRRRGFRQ

[8] = target: Adrenergic receptor alpha-2 (Rattus norvegicus) (UniProt P22086+P19328+P22909); assay: compounds were tested for agonistic activity in Alpha2 Adrenoceptor in Rat abdominal irritant test (RAIT); assay type: functional; details: Abdomen
Rattus norvegicus [9] = assay: In vivo antinociceptive activity was determined using in Rat abdominal irritant test(RAIT) assay; IA=inactive; assay type: functional, organism-based; details: Abdomen

Adrenergic receptor alpha-2 (Rattus norvegicus), sequence (P19328 whole entry, looked up, one chain of several): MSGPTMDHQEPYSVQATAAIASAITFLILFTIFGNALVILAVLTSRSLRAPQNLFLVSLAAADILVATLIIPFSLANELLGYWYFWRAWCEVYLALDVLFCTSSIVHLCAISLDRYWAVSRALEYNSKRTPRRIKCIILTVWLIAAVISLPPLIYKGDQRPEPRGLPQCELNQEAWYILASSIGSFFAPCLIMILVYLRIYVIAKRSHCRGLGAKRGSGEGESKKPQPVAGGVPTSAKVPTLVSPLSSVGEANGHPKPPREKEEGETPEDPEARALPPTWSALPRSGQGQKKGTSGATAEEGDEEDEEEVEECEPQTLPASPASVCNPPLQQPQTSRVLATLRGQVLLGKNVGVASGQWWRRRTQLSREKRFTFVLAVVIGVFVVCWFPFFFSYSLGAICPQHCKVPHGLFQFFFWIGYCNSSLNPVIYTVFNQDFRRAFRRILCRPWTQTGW
Adrenergic receptor alpha-2 (Rattus norvegicus), sequence (P22909 whole entry, looked up, one chain of several): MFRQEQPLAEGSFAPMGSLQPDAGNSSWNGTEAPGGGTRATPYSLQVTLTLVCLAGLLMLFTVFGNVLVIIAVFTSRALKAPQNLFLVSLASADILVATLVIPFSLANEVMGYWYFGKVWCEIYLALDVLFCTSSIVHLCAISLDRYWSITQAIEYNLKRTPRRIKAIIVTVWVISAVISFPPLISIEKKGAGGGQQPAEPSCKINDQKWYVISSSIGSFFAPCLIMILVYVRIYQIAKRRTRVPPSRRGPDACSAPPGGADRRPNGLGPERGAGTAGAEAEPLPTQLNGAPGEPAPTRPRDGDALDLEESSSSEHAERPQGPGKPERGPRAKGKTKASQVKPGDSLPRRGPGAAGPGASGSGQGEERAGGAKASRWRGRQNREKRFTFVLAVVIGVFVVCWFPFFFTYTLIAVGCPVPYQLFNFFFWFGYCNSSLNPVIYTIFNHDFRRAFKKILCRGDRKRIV

| Compound | Inhibition (Mus musculus [1]) | ED50 (Rattus norvegicus [5]) | other results |
| --- | --- | --- | --- |
| CC(C)c1cc(Cc2c[nH]cn2)c(C(C)C)s1.O=C(O)/C=C/C(=O)O | 40% |  |  |
| c1csc(Cc2c[nH]cn2)c1 |  |  | inhibition in vivo at 30 mg/kg (Mus musculus [2]): 60% |
| CC(c1c[nH]cn1)c1cscc1Br (stereo not given) |  |  | Activity (Rattus norvegicus [3]): 20% |
| CC(c1c[nH]cn1)c1sccc1Br (stereo not given) |  | 0.97 mg/kg | Activity (Rattus norvegicus [4]): 23% |
| Cl.c1ccc2sc(Cc3c[nH]cn3)cc2c1 | 20% |  |  |
| Cl.c1nc(Cc2cc3c(s2)CCCC3)c[nH]1 | 7% |  |  |
| Cc1ccsc1C(C)c1c[nH]cn1.Cl (stereo not given) | 100% | 2.2 mg/kg |  |
| CCc1cscc1Cc1c[nH]cn1.O=C(O)/C=C/C(=O)O | 100% | 0.32 mg/kg | Activity (Rattus norvegicus [6]): 48% |
| CC(c1c[nH]cn1)c1scc(Br)c1Br.O=C(O)/C=C/C(=O)O (stereo not given) | 80% |  |  |
| Cc1ccsc1Cc1c[nH]cn1.Cl |  | 0.87 mg/kg | inhibition in vivo at 30 mg/kg (Mus musculus [2]): 100%; Activity (Rattus norvegicus [3]): 22% |
| Clc1cc(Cc2c[nH]cn2)c(Cl)s1.O=C(O)/C=C/C(=O)O | 100% | 3.2 mg/kg |  |
| Cc1ccsc1C1(c2c[nH]cn2)CC1.O=C(O)/C=C/C(=O)O | 40% |  |  |
| CCc1sccc1Cc1c[nH]cn1.O=C(O)/C=C/C(=O)O | 100% | 0.27 mg/kg | Activity (Rattus norvegicus [6]): 28% |
| Cc1sccc1Cc1c[nH]cn1.O=C(O)/C=C/C(=O)O | 100% | 0.89 mg/kg |  |
| COC(c1c[nH]cn1)c1cscc1Br.O=C(O)/C=C/C(=O)O (stereo not given) | 100% | 3.6 mg/kg |  |
| COC(c1c[nH]cn1)c1sccc1Br.O=C(O)/C=C/C(=O)O (stereo not given) | 53% |  |  |
| O=C(O)/C=C/C(=O)O.c1ccc2c(Cc3c[nH]cn3)csc2c1 | 0.441% | 0.44 mg/kg |  |
| Cc1sccc1C(C)c1c[nH]cn1.O=C(O)/C=C/C(=O)O (stereo not given) | 100% | 1.6 mg/kg |  |
| Brc1csc(Cc2c[nH]cn2)c1.Cl | 80% | 5.2 mg/kg | pKi [7]: 8.85 |
| Cc1ccc(Cc2c[nH]cn2)s1 |  |  | inhibition in vivo at 30 mg/kg (Mus musculus [2]): 33% |

| Compound | Inhibition (Mus musculus [1]) | ED50 (Rattus norvegicus [5]) | other results |
| --- | --- | --- | --- |
| Cc1cscc1C(C)c1c[nH]cn1.O=C(O)/C=C/C(=O)O (stereo not given) | 100% | 0.27 mg/kg |  |
| CC(c1c[nH]cn1)c1cscc1Br.O=C(O)/C=C/C(=O)O (stereo not given) | 100% | 0.31 mg/kg |  |
| Cc1cscc1Cc1c[nH]cn1.O=C(O)/C=C/C(=O)O | 100% | 0.35 mg/kg | Activity (Rattus norvegicus [6]): 34% |
| Cc1csc(C)c1Cc1c[nH]cn1.O=C(O)/C=C/C(=O)O | 100% |  |  |
| CC(c1c[nH]cn1)c1sccc1Br.Cl (stereo not given) | 100% | 0.97 mg/kg |  |
| Brc1sccc1Cc1c[nH]cn1.O=C(O)/C=C/C(=O)O | 100% |  | ED50 [8]: 1.1 mg/kg |
| COC(c1c[nH]cn1)c1cscc1C.O=C(O)/C=C/C(=O)O (stereo not given) | 100% | 4.4 mg/kg |  |
| Cc1cc(Cc2c[nH]cn2)c(C)s1.O=C(O)/C=C/C(=O)O | 100% | 0.9 mg/kg |  |
| Cc1csc(C(C)c2c[nH]cn2)c1C (stereo not given) |  |  | IA (Rattus norvegicus [9]): inactive |
| Brc1ccsc1Cc1c[nH]cn1.Cl |  | 2 mg/kg | inhibition in vivo at 30 mg/kg (Mus musculus [2]): 100% |
| CCc1cc(Cc2c[nH]cn2)c(CC)s1.O=C(O)/C=C/C(=O)O | 100% | 0.31 mg/kg |  |
| Cc1ccsc1C(C)c1c[nH]cn1 (single isomer, unassigned; (+)) |  | 1.18 mg/kg | Activity (Rattus norvegicus [3]): 24% |
| CCc1cscc1C(C)c1c[nH]cn1.O=C(O)/C=C/C(=O)O (stereo not given) | 100% | 0.48 mg/kg | Activity (Rattus norvegicus [6]): 32% |
| O=C(O)/C=C/C(=O)O.c1nc(Cc2ccsc2)c[nH]1 | 100% | 0.97 mg/kg |  |
| CCC(c1c[nH]cn1)c1cscc1C.O=C(O)/C=C/C(=O)O (stereo not given) | 100% | 2.6 mg/kg |  |
| Cc1cccc([C@H](C)c2c[nH]cn2)c1C [DEXMEDETOMIDINE] |  | 0.12 mg/kg |  |
| Brc1csc(Cc2c[nH]cn2)c1Br.Cl | 93% | 7.1 mg/kg |  |
| Cc1csc(Cc2c[nH]cn2)c1C.Cl |  | 4.7 mg/kg | inhibition in vivo at 30 mg/kg (Mus musculus [2]): 100% |
| CCC(c1c[nH]cn1)c1sccc1C.O=C(O)/C=C/C(=O)O (stereo not given) | 100% |  | IA (Rattus norvegicus [9]): inactive |
| Brc1cscc1Cc1c[nH]cn1.O=C(O)/C=C/C(=O)O | 100% | 0.38 mg/kg | Activity (Rattus norvegicus [6]): 11% |
